# IDH1 mut inh – inhibitors of IDH1 R132H reductase, primary screen, biochemical, plate reader, single point. Isocitrate dehydrogenase [NADP] cytoplasmic (Homo sapiens), O75874. inhibition, % at 10 µM. hit rate 0.18% among 70,000. diaphorase/resazurin fluorescence, 60 min; in the data active = inhibition above about 34%; inconclusive = no clear call, values can overlap the other calls; inactive = below about 11%;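 also: 0% = DMSO and 100% = no enzyme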
# Target sequence (O75874 whole entry R132H): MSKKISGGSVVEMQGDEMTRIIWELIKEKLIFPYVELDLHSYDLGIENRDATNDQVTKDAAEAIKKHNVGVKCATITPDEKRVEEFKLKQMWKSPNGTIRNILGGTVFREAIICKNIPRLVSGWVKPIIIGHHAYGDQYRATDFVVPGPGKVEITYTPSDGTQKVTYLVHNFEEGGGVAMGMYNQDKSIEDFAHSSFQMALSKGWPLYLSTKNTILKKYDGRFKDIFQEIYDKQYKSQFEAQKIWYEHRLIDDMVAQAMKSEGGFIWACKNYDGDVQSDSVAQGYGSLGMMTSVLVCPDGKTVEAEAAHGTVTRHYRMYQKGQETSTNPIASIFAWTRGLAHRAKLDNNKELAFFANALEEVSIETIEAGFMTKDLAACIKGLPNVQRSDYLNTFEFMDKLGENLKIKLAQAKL
# T cruzi growth-1 – T. cruzi intracellular proliferation inhibitors, primary screen, cell-based, beta-gal Tulahuen parasites, NIH3T3 host, luminescence. T. cruzi beta-gal in NIH3T3, GalScreen luminescence, 90 h. inhibition, % at 8.34 µM. hit rate 5.9% among 77,000. AID 624255, 2012;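 active = mean inhibition above about 93%, with at least 55% of replicates each passing it, limit read from the data, passing the limit was not always enough; inconclusive = only one of those two conditions holds; inactive = neither condition holds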
# GASC1 inh – inhibitors of GASC-1 (KDM4C) histone demethylase, primary screen, biochemical, single concentration HTS. hit rate 0.15% among 96,000. inhibition, % at 12.5 µM. GST-KDM4C 2-372, H3K9me3 peptide, LANCE TR-FRET;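 active = mean replicate inhibition above about 25%, with at least 55% of replicates also reaching it, limit read from the data, passing the limit was not always enough; inconclusive = only one of those two conditions met; inactive = neither condition met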
#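 Test system – GST-tagged GASC-1 (JMJD2C) catalytic fragment, aa 2-372 · Medium – HEPES buffer, pH 7.5, plus ascorbate · Reagent – H3K9me3 peptide with Fe(II)/2OG · Compound – one test concentration per compound · Timing – 30 min reaction, 60 min detection, RT · Technique – TR-FRET with Eu antibody and ULight streptavidin, EDTA stop · Read-out basis – inhibition from TR-FRET ratio decrease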
# T cruzi growth-2 – T. cruzi intracellular proliferation inhibitors, confirmation, cell-based, NIH3T3 host, beta-gal parasite, luminescence, cherry-pick; AID 651739, 2012; hit rate 72% among 5,600; inhibition, % at 8.35 µM; T. cruzi beta-gal in NIH3T3, GalScreen luminescence, 90 h; shares compounds with T cruzi growth-1;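 active = mean replicate inhibition above about 95% and at least 55% of replicates individually reaching it, limit read from the data; inconclusive = only one of the two criteria is met; inactive = neither criterion is met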
# T cruzi growth-3 – inhibitors of intracellular T. cruzi replication, confirmation, NIH3T3 host cells, beta-gal parasites, cherry-pick, set 2. hit rate 21% among 5,600. shares compounds with T cruzi growth-1. T. cruzi beta-gal in NIH3T3, GalScreen luminescence, 90 h. AID 651740, 2012. inhibition, % at 2.09 µM;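 active = mean inhibition above about 95%, with at least 55% of replicates also reaching it, limit read from the data; inconclusive = meets just one of the two conditions; inactive = meets neither condition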;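 also: plate controls were neutral control median for no effect and positive control median for full effect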
# 3T3 cytotox – cytotoxicity in mouse NIH/3T3 fibroblasts, confirmation, cytotoxicity control for T. cruzi proliferation inhibitor project, cell-based, cherry-pick, single point. shares compounds with T cruzi growth-1. NIH/3T3 viability, CellTiter-Glo ATP luminescence, 90 h. cytotoxicity (signal decrease), % at 8.35 µM. hit rate 14% among 5,600. AID 651742, 2012;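 active = mean signal decrease across replicates above about 35% based on untreated-well scatter, with enough replicates individually passing, limit read from the data; inconclusive = no rule stated though some were filed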;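 also: 0% = median of neutral control wells and 100% = median of positive control wells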
# NIH3T3 tox 2 – NIH/3T3 fibroblast cytotoxicity, confirmation, cytotoxicity control, cell-based, cherry-pick, single point, set 2. shares compounds with T cruzi growth-1. NIH/3T3 viability, CellTiter-Glo ATP luminescence, 90 h. inhibition, % at 24.9 µM. hit rate 56% among 5,600;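 active = mean loss of cell viability signal at or above a set limit, and enough replicates individually reaching it; inconclusive = meets only the mean limit or only the replicate share; inactive = meets neither condition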;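 also: 0% = median of neutral control wells and 100% = median of positive control wells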
# * marks the source's active call; other numbers are inactive results; ? = inconclusive; · = not tested or not shown. Only a selection was taken, and hits are over-represented in it overall.
SMILES,IDH1 mut inh,T cruzi growth-1,GASC1 inh,T cruzi growth-2,T cruzi growth-3,3T3 cytotox,NIH3T3 tox 2
COc1ccc(S(=O)(=O)N(C)C[C@@H]2Oc3c(NC(=O)Nc4cccc5ccccc45)cccc3C(=O)N([C@H](C)CO)C[C@H]2C)cc1,2,58,-2,·,·,·,·
CCc1csc(N2[C@@H](C#N)[C@@H](c3ccc(C4=CCCC4)cc3)[C@@H]2CO)n1,·,101*,-2,103*,60,42*,77*
COc1cccc(NC(=O)N(C)C[C@H]2Oc3cc(C#Cc4ccc(F)cc4)ccc3S(=O)(=O)N([C@@H](C)CO)C[C@@H]2C)c1,·,?,-4,99*,108*,8,52*
COCC#Cc1ccc([C@@H]2[C@@H](CO)N3CCCCN(C(=O)NC4CCCC4)C[C@@H]23)cc1,·,73,0,·,·,·,·
COc1ccc(OC)c(NC(=O)CN(c2ccc(F)c(Cl)c2)S(C)(=O)=O)c1,0,·,·,·,·,·,·
COc1ccc(S(=O)(=O)N(C)C[C@H]2OCCCC[C@H](C)Oc3ccc(NC(=O)Nc4ccccc4)cc3C(=O)N([C@H](C)CO)C[C@H]2C)cc1,·,-12,4,·,·,·,·
COc1ccc(C(=O)CCC(=O)Nc2ccc(C(=O)O)cc2)cc1OC,0,·,·,·,·,·,·
C[C@H](CO)N1C[C@H](C)[C@@H](CN(C)Cc2ccc3c(c2)OCO3)OCCCC[C@H](C)Oc2ccc(NS(=O)(=O)c3ccc(F)cc3)cc2C1=O,·,69,0,·,·,·,·
CO[C@H]1CN(C)C(=O)c2ccc(NC(=O)c3ccccc3)cc2OC[C@@H](C)N(C)C[C@@H]1C,0,6,0,·,·,·,·
CCOc1ccccc1NC(=O)CSc1nc2ccccc2c(=O)n1-c1cccc(C(F)(F)F)c1,0,·,·,·,·,·,·
CO[C@@H]1CN(C)C(=O)c2cc(NS(=O)(=O)c3ccccc3)ccc2OC[C@H](C)N(Cc2cccnc2)C[C@@H]1C,0,24,-1,·,·,·,·
CC=Cc1ccc2n(c1=O)C[C@@H]1[C@@H](CO)[C@H](C(=O)NCCC)[C@H]2N1CC1CC1 (mixture of isomers),·,102*,0,31,-45,14,-15
C/C=C1\C(O[C@@H]2O[C@H](CO[C@@H]3O[C@H](CO)[C@@H](O)[C@H](O)[C@H]3O)[C@@H](O)[C@H](O)[C@H]2O)OC=C(C(=O)OC)C1CC(=O)OCCc1ccc(O)cc1 (stereo partly specified),2,·,·,·,·,·,·
CC(=O)N(C)C[C@@H]1Oc2cc(-c3ccc(F)cc3)ccc2S(=O)(=O)N([C@H](C)CO)C[C@@H]1C,-3,-4,-3,·,·,·,·
Cc1ccc(Cl)cc1NC(=O)C(C)n1cc([N+](=O)[O-])cn1 (stereo unspecified),0,·,·,·,·,·,·
O=C(Nc1ccccc1C(=O)N1CCOCC1)c1ccc(CN2CCOCC2)cc1,0,·,·,·,·,·,·
O=C(Nc1ccccc1)N1CCCCN2[C@@H](CO)[C@@H](c3ccc(C#Cc4cccnc4)cc3)[C@@H]2C1,·,105*,-1,109*,90,18,81*
Cc1c(NC(=O)CSc2nc3c(c(C(F)(F)F)n2)CCc2ccccc2-3)c(=O)n(-c2ccccc2)n1C,0,·,·,·,·,·,·
C[C@@H]1CCCCO[C@H](CN(C)C(=O)Nc2ccc(F)cc2)[C@H](C)CN([C@H](C)CO)C(=O)c2cc(NC(=O)Cc3ccccc3)ccc2O1,-19,105*,1,111*,53,-12,-7
N#C[C@H]1[C@H](c2ccc(C#CC3CC3)cc2)[C@H](CO)N1C(=O)Cc1ccccn1,·,105*,1,104*,74,-3,3
COc1ccc(NC(=O)Nc2ccc3c(c2)C(=O)N([C@@H](C)CO)C[C@@H](C)[C@H](CN(C)S(=O)(=O)c2ccc(OC)cc2)OCCCC[C@@H](C)O3)cc1,-1,84,0,·,·,·,·
C[C@@H]1CN([C@H](C)CO)C(=O)c2cccc(NS(=O)(=O)c3ccc(Cl)cc3)c2O[C@H]1CN(C)Cc1ccc(Oc2ccccc2)cc1,-1,?,3,110*,64,-12,24
Cc1cccc(-c2ccc([C@@H]3[C@H](CO)N4CCCCN(S(=O)(=O)c5cccs5)C[C@@H]34)cc2)c1,·,103*,-1,106*,64,47*,102*
CC(C)C(NS(=O)(=O)c1ccccc1F)C(=O)O (stereo unspecified),0,·,·,·,·,·,·
Cc1ccc(-c2ccc3c(c2)O[C@@H](CN(C)Cc2ccc(F)cc2)[C@H](C)CN([C@@H](C)CO)S3(=O)=O)cc1,1,?,-2,96*,103*,63*,105*
SMILES,IDH1 mut inh,T cruzi growth-1,GASC1 inh,T cruzi growth-2,T cruzi growth-3,3T3 cytotox,NIH3T3 tox 2
C[C@@H]1CN([C@H](C)CO)C(=O)c2cc(NC(=O)Cc3ccccc3)ccc2O[C@@H](C)CCCCO[C@H]1CN(C)S(=O)(=O)c1ccc(Cl)cc1,·,96*,0,107*,77,17,14
Cc1noc(C)c1NC(=O)N1C[C@@H](O)COC[C@@H]2O[C@H](CC(=O)NCC3CC3)CC[C@H]21,·,?,4,?,4,-1,-3
C/C=C/c1ccc2c(c1)O[C@H](CN(C)Cc1ccc(F)cc1)[C@H](C)CN([C@@H](C)CO)S2(=O)=O,0,59,-1,·,·,·,·
COc1cc(OC)c(NC(=O)CN(C)S(=O)(=O)c2cc(Cl)ccc2Cl)cc1Cl,0,·,·,·,·,·,·
C[C@@H]1CCCCO[C@@H](CN(C)S(=O)(=O)c2cccs2)[C@H](C)CN([C@H](C)CO)C(=O)c2cc(NC(=O)Nc3ccccc3)ccc2O1,·,112*,-2,108*,76,-22,1
O=C(Nc1ccc(I)cc1C(=O)NCc1ccco1)c1cccnc1,1,·,·,·,·,·,·
O=C(CN1C(=O)c2cccc3cccc1c23)Nc1ccc(S(=O)(=O)N2CCCCC2)cc1,0,·,·,·,·,·,·
C[C@@H]1CN([C@H](C)CO)C(=O)Cc2cc(NS(=O)(=O)c3ccc(Cl)cc3)ccc2O[C@H]1CN(C)CC1CCCCC1,-1,106*,0,96*,?,27,106*

# Source: PubChem BioAssay (Broad Institute)
